Measurements published in ChEMBL document CHEMBL1154676, “Synthetic mRNA splicing modulator compounds with in vivo antitumor activity” (J Med Chem, 2009).

Legend:
MDA-MB-231 = assay: Growth inhibition of human MDA-MB-231 cells by sulforhodamine B assay; type: functional
[1] = Cytotoxicity against human BT-14 cells after 72 hrs by XTT assay; type: functional, cell-based; details: BT-14, 72 h
Outline: (§1)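 Cells grown at 37 °C, 5% CO2; HFF in DMEM with 10% FBS, PrEC in prostate epithelial growth medium. Adherent lines seeded overnight, suspension lines same day; compounds diluted from DMSO stocks into media at various final concentrations, 72 h exposure. XTT reagent added 4 h, absorbance 490 nm (reference 690 nm). Growth as % of vehicle; IC50 from sigmoidal dose-response fit; mean ± SEM, three independent experiments.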

[2] = Cytotoxicity against human Rh30 cells after 72 hrs by XTT assay; type: functional, cell-based; details: SJRH30, 72 h; outline: as §1
HL-60(TB) = assay: Growth inhibition of human HL-60(TB) cells by sulforhodamine B assay; type: functional
NCI-H322M = assay: Growth inhibition of human NCI-H322M cells by sulforhodamine B assay; type: functional
Mus musculus [3] = assay: Toxicity in NOD/SCID mouse assessed as phosphorus level at 5 to 50 mg/kg, iv and po for 5 days; type: organism-based; design: dose 5-50 mg/kg, route oral; details: in vivo, 120 h
TK-10 = assay: Growth inhibition of human TK10 cells by sulforhodamine B assay; type: functional
CCRF-CEM = assay: Growth inhibition of human CCRF-CEM cells by sulforhodamine B assay; type: functional
SK-MEL-2 [4] = assay: Cytotoxicity against human SK-MEL-2 cells after 72 hrs by XTT assay; type: functional, cell-based; details: SK-MEL-2, 72 h; outline: as §1
MOLT-4 = assay: Cytotoxicity against human MOLT4 cells after 72 hrs by XTT assay; type: functional, cell-based; details: MOLT-4, 72 h; outline: as §1
Mus musculus [5] = assay: Toxicity in NOD/SCID mouse assessed as creatinine level at 5 to 50 mg/kg, […] for 5 days; type: organism-based; design: dose 5-50 mg/kg; details: in vivo, po, 120 h
UACC-257 = assay: Growth inhibition of human UACC257 cells by sulforhodamine B assay; type: functional
[6] = Growth inhibition of human […] cells by sulforhodamine B assay; type: functional
OVCAR-8 = assay: Growth inhibition of human OVCAR8 cells by sulforhodamine B assay; type: functional
LOX IMVI = assay: Growth inhibition of human LOXIMVI cells by sulforhodamine B assay; type: functional
[7] = Cytotoxicity against human Rh41 cells after 72 hrs by XTT assay; type: functional, cell-based; details: Rh41, 72 h; outline: as §1
NCI-H460 = assay: Growth inhibition of human NCI-H460 cells by sulforhodamine B assay; type: functional
HT-29 = assay: Growth inhibition of human HT-29 cells by sulforhodamine B assay; type: functional
Mus musculus [8] = assay: Toxicity in NOD/SCID mouse assessed as sodium level at 5 to 50 mg/kg, […] for 5 days; type: organism-based; design: dose 5-50 mg/kg; details: in vivo, po, 120 h
MV4-11 = assay: Cytotoxicity against human MV4-11 cells after 72 hrs by XTT assay; type: functional, cell-based; details: MV4-11, 72 h; outline: as §1
PC-3 = assay: Growth inhibition of human PC3 cells by sulforhodamine B assay; type: functional
HFF = assay: Cytotoxicity against HFF cells after 72 hrs by XTT assay; type: cell-based; details: Homo sapiens; outline: as §1
SK-MEL-2 [9] = assay: Growth inhibition of human SK-MEL-2 cells by sulforhodamine B assay; type: functional
SF-295 = assay: Growth inhibition of human SF295 cells by sulforhodamine B assay; type: functional
PrEC = assay: Cytotoxicity against human PrEC cells after 72 hrs by XTT assay; type: cell-based; outline: as §1
[10] = Growth inhibition of human Hs 578T cells by sulforhodamine B assay; type: functional
Mus musculus [11] = assay: Toxicity in NOD/SCID mouse assessed as albumin level at 5 to 50 mg/kg, iv and po for 5 days; type: organism-based; design: dose 5-50 mg/kg, route oral; details: in vivo, 120 h
MDA-MB-468 = assay: Growth inhibition of human MDA-MB-468 cells by sulforhodamine B assay; type: functional
[12] = Growth inhibition of human MDA-MB-436 cells by sulforhodamine B assay; type: functional
SR = assay: Growth inhibition of human SR cells by sulforhodamine B assay; type: functional
[13] = Cytotoxicity against human NB1643 cells after 72 hrs by XTT assay; type: functional, cell-based; details: NB-1643, 72 h; outline: as §1
[14] = Cytotoxicity against human NB-EBc1 cells after 72 hrs by XTT assay; type: functional, cell-based; details: NB-EBc1, 72 h; outline: as §1
Mus musculus [15] = assay: Toxicity in NOD/SCID mouse assessed as total bilirubin level at 5 to 50 mg/kg, iv and po for 5 days; type: organism-based; design: dose 5-50 mg/kg, route oral; details: in vivo, 120 h
WiDr = assay: Cytotoxicity against human WiDr cells after 72 hrs by XTT assay; type: functional, cell-based; outline: as §1
[16] = Cytotoxicity against human SJ-GBM2 cells after 72 hrs by XTT assay; type: functional, cell-based; outline: as §1
Mus musculus [17] = assay: Toxicity in NOD/SCID mouse assessed as weight loss at 5 to 50 mg/kg, iv and po for 5 days after 1 week; type: organism-based; design: dose 5-50 mg/kg, route oral; details: in vivo, 168 h
EKVX = assay: Growth inhibition of human EKVX cells by sulforhodamine B assay; type: functional
SN12C = assay: Growth inhibition of human SN12C cells by sulforhodamine B assay; type: functional
RXF 393 = assay: Growth inhibition of human RXF393 cells by sulforhodamine B assay; type: functional
CAKI-1 = assay: Growth inhibition of human Caki1 cells by sulforhodamine B assay; type: functional
T47D = assay: Growth inhibition of human T47D cells by sulforhodamine B assay; type: functional
[18] = read-out: Log10GI50 (converted)
[19] = read-out: Log10LC50 (converted)

Compound: CC(/C=C/[C@@H]1C[C@]2(CO2)CC(C)(C)O1)=C\C[C@H]1CC[C@@H](NC(=O)/C=C\[C@H](C)OC(=O)C(C)C)CC1
- GI50 (MDA-MB-231; [18]): 0.955 µM
- CC50 (MDA-MB-231; [19]): > 100 µM
- TGI (MDA-MB-231; read-out: Log10TGI (converted)): > 100 µM
- IC50 [1]: 1.34 µM
- IC50 [2]: 0.69 µM
- GI50 (HL-60(TB); [18]): 0.129 µM
- CC50 (HL-60(TB); [19]): 74.1 µM
- TGI (HL-60(TB); read-out: Log10TGI (converted)): 0.525 µM
- GI50 (NCI-H322M; [18]): 2 µM
- CC50 (NCI-H322M; [19]): > 100 µM
- TGI (NCI-H322M; read-out: Log10TGI (converted)): 22.4 µM
- Activity (Mus musculus [3]): Non-toxic
- GI50 (TK-10; [18]): 0.457 µM
- CC50 (TK-10; [19]): > 100 µM
- TGI (TK-10; read-out: Log10TGI (converted)): 7.94 µM
- GI50 (CCRF-CEM; [18]): 0.0479 µM
- CC50 (CCRF-CEM; [19]): > 100 µM
- TGI (CCRF-CEM; read-out: Log10TGI (converted)): > 100 µM
- IC50 (SK-MEL-2 [4]): 0.29 µM
- IC50 (MOLT-4): 0.08 µM
- Activity (Mus musculus [5]): Non-toxic
- GI50 (UACC-257; [18]): 3.63 µM
- CC50 (UACC-257; [19]): > 100 µM
- TGI (UACC-257; read-out: Log10TGI (converted)): 45.7 µM
- GI50 [6, 18]: 0.427 µM
- CC50 [6, 19]: > 100 µM
- TGI ([6]; read-out: Log10TGI (converted)): 4.68 µM
- GI50 (OVCAR-8; [18]): 0.24 µM
- CC50 (OVCAR-8; [19]): > 100 µM
- TGI (OVCAR-8; read-out: Log10TGI (converted)): > 100 µM
- GI50 (LOX IMVI; [18]): 0.0794 µM
- CC50 (LOX IMVI; [19]): 55 µM
- IC50 [7]: 0.55 µM
- GI50 (NCI-H460; [18]): 0.501 µM
- CC50 (NCI-H460; [19]): > 100 µM
- TGI (NCI-H460; read-out: Log10TGI (converted)): > 100 µM
- GI50 (HT-29; [18]): 0.191 µM
- CC50 (HT-29; [19]): > 100 µM
- TGI (HT-29; read-out: Log10TGI (converted)): 10 µM
- Activity (Mus musculus [8]): Non-toxic
- IC50 (MV4-11): 0.3 µM
- GI50 (PC-3; [18]): 0.479 µM
- CC50 (PC-3; [19]): > 100 µM
- TGI (PC-3; read-out: Log10TGI (converted)): 38 µM
- IC50 (HFF): > 10 µM
- GI50 (SK-MEL-2 [9]; [18]): 0.257 µM
- CC50 (SK-MEL-2 [9]; [19]): > 100 µM
- TGI (SK-MEL-2 [9]; read-out: Log10TGI (converted)): 3.55 µM
- GI50 (SF-295; [18]): 0.339 µM
- CC50 (SF-295; [19]): > 100 µM
- TGI (SF-295; read-out: Log10TGI (converted)): 2.51 µM
- IC50 (PrEC): 7.01 µM
- GI50 [10, 18]: 0.309 µM
- CC50 [10, 19]: > 100 µM
- TGI ([10]; read-out: Log10TGI (converted)): 45.7 µM
- Activity (Mus musculus [11]): Non-toxic
- GI50 (MDA-MB-468; [18]): 0.741 µM
- CC50 (MDA-MB-468; [19]): > 100 µM
- TGI (MDA-MB-468; read-out: Log10TGI (converted)): 39.8 µM
- GI50 [12, 18]: 0.229 µM
- CC50 [12, 19]: > 100 µM
- TGI ([12]; read-out: Log10TGI (converted)): 16.2 µM
- GI50 (SR; [18]): 0.0589 µM
- CC50 (SR; [19]): > 100 µM
- TGI (SR; read-out: Log10TGI (converted)): 0.447 µM
- IC50 [13]: 0.23 µM
- IC50 [14]: 0.66 µM
- Activity (Mus musculus [15]): Non-toxic
- IC50 (WiDr): 0.91 µM
- IC50 [16]: 0.9 µM
- Activity (Mus musculus [17]): Non-toxic
- GI50 (EKVX; [18]): 0.676 µM
- CC50 (EKVX; [19]): > 100 µM
- TGI (EKVX; read-out: Log10TGI (converted)): 12.9 µM
- GI50 (SN12C; [18]): 1.23 µM
- CC50 (SN12C; [19]): > 100 µM
- TGI (SN12C; read-out: Log10TGI (converted)): > 100 µM
- GI50 (RXF 393; [18]): 0.229 µM
- CC50 (RXF 393; [19]): > 100 µM
- TGI (RXF 393; read-out: Log10TGI (converted)): 1.82 µM
- GI50 (CAKI-1; [18]): 0.302 µM
- CC50 (CAKI-1; [19]): > 100 µM
- TGI (CAKI-1; read-out: Log10TGI (converted)): 2.14 µM
- GI50 (T47D; [18]): 0.389 µM
- CC50 (T47D; [19]): > 100 µM
- TGI (T47D; read-out: Log10TGI (converted)): 14.5 µM
